# CHRM5 agonist = CHRM5 agonism in calcium assay. CHO-K1 hM5 cells, Fluo-8 calcium fluorescence; 0% DMSO wells, 100% maximal acetylcholine response. 360,000 compounds, 0.19% hits. AID 624037. P08912. activation, % at 3 µM;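 active = activation above the run's mean over test compounds plus 3 SD, cut at about 23% in these data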;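 note: signal is peak over basal fluorescence ratio across the kinetic read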
# Target sequence (P08912 whole entry, looked up): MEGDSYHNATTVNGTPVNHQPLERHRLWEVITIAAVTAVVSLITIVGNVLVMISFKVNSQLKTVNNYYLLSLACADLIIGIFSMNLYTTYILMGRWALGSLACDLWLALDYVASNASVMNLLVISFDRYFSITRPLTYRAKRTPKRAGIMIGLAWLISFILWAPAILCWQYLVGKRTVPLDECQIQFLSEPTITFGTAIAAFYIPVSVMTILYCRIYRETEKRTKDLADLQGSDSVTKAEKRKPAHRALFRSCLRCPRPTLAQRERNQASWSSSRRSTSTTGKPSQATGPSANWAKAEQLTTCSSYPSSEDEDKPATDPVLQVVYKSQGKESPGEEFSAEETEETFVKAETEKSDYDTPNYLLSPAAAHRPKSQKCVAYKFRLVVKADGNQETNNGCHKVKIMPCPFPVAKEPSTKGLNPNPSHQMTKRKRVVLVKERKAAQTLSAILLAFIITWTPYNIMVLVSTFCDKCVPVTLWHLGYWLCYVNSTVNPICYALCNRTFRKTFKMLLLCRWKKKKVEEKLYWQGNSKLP
# M5 PAM = potentiates acetylcholine response at human M5 receptor | P08912 | CHO-K1 hM5, Fluo-8 calcium, ACh EC20 PAM; 0% = ACh EC20, 100% = ACh EC100 | activation, % at 3 µM | 360,000 compounds, 0.3% hits | AID 624038;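 active = activation above the run cutoff, the mean activation of all test compounds plus 3 SD, cut at about 18% in these data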
#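 System – CHO-K1 hM5 cells · Compound – 3 µM, single dose · Incubation – compound preincubation 140 s before EC20 acetylcholine addition · Technique – Fluo-8 calcium fluorescence · Measure – Max/basal fluorescence ratio as % of EC20–EC100 ACh window · Benchmarks – low control EC20 acetylcholine (0%), high control EC100 acetylcholine (100%) · Replication – singlicate, one well per test compound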
# CHRM5 antagonist = blocks acetylcholine activation of human M5 receptor | P08912 | CHO-hM5 cells, Fluo-8 calcium fluorescence, ACh EC80 | inhibition, % at 3 µM | 360,000 compounds, 0.59% hits | AID 624040;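 active = inhibition above a per-plate cutoff, the mean of that plate's test compounds plus 3 SD, cut at about 27% in these data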;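 note: 0% = acetylcholine EC80 with DMSO and 100% = DMSO without agonist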
# CHRM4 PAM = CHRM4 positive allosteric modulation; P08173; CHO-K1 hM4/Gqi5, Fluo-8 calcium fluorescence, ACh EC20; 0% = ACh EC20, 100% = maximal ACh; AID 624126; activation, % at 3 µM; 360,000 compounds, 0.4% hits;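 active = activation above its plate's cutoff, the mean activation of sample wells plus 3 SD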
# CHRM4 agonist = CHRM4 agonism in calcium assay | CHO-K1 hM4/Gqi5, Fluo-8 calcium fluorescence; vehicle 0%, full acetylcholine response 100% | activation, % at 3 µM | 360,000 compounds, 0.14% hits;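 active = activation above the run mean over all test wells plus 3 SD, cut at about 32% in these data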;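 note: peak over basal fluorescence ratio per well then scaled between controls; 0% = DMSO wells and 100% = acetylcholine at EC100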
# CHRM4 antagonist = antagonists of human muscarinic M4 receptor (CHRM4); inhibition, % at 3 µM; AID 624125; 360,000 compounds, 0.73% hits; CHO-hM4 cells, ACh EC80, Fluo-8 calcium fluorescence;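 active = inhibition above its plate's cutoff, the mean inhibition of sample wells plus 3 SD, cut at about 27% in these data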;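 note: 0% = acetylcholine EC80 with DMSO and 100% = DMSO without agonist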
# * = called active by the depositor; ! = not confirmed by another sample. The list is not random: actives were taken first. Their share in the collection is about 1.8%.
SMILES,CHRM5 agonist,M5 PAM,CHRM5 antagonist,CHRM4 PAM,CHRM4 agonist,CHRM4 antagonist
CCc1ccccc1NC(=S)N1CCNC(=O)C1CC(=O)OC (stereo not given),1,8,-12,0,0,-1
COc1ccccc1N1CCNC(C)C1=O (stereo not given),-2,8,-1,14*,0,-6
Oc1ccccc1/C=N/NC(=S)NC1CC2CC1C1C=CCC21 (stereo not given),1,2,4,-15,0,2
CC1CCCCN1CC(=O)Nc1ccc(N2CCCCCC2)cc1 (stereo not given),-12,-7,-3,-14,2,5
O=C(Nc1ccc(Cl)cc1)Nc1ccccc1NS(=O)(=O)c1cccs1,7,-19,44*,-19,23,19
OC(c1ccc(Cl)cc1)c1ncc(-c2cccc(C(F)(F)F)c2)[nH]1 (stereo not given),0,1,5,5,8,-9
OC1(c2cccs2)CN(c2ccccc2)C2=[N+]1CCCC2 (stereo not given),-16,-5,1,-6,1,-3
COc1ccc2c(c1)[C@H]1[C@H](CO2)[C@H](c2ccccc2)[C@]2(C)C(=O)Nc3ccc(C)cc3C(=O)N12,-10,-7,10,-7,1,-2
CS(=O)(=O)c1ccc2nc(NC(=O)Nc3cccc(Cl)c3)sc2c1,9,-24,32*,-6,22,16
CCC(c1nc2ccccc2[nH]1)N(C(=O)C1=NNC(=O)CC1)c1ccccc1 (stereo not given),2,4,3,0,1,2
CCC(C)NC(=O)CN(C1CCCCC1)S(=O)(=O)c1ccc(F)cc1 (stereo not given),-5,3,-4,6,1,9
O=C(NCCN1CCOCC1)c1ccc(Cl)c(S(=O)(=O)NCc2ccccc2)c1,1,11,9,22*,1,-12
COc1cc(/C=C/C(=O)O)cc(S(=O)(=O)NCc2ccco2)c1OC,-1,7,5,3,2,0
CC(=O)c1ccc(NS(=O)(=O)c2cccc(C(=O)Nc3ccccc3C(=O)O)c2)cc1,6,11,-7,14*,-1,-21
O=C(COC(=O)c1ccc(F)cc1F)NC(=O)Nc1ccc2c(c1)OCCO2,5,5,7,3,2,-5
Cc1cccc(C)c1NC(=O)CN1CCN(C(=O)CN2C(=O)NC3(CCCCC3C)C2=O)CC1 (stereo not given),2,1,-1,23*,1,-11
CCOc1cc(C2NC(=O)NC(C)=C2C(=O)OCC2CCCCC2)ccc1O (stereo not given),-5,-14,29*,-3,3,0
NCCc1nnc(SCc2ccccc2Cl)o1,-2,3,3,-6,0,4
Cc1ccc(C(=O)NC2CC3CCCC(C2)N3C(=S)NCc2ccco2)cc1 (stereo not given),-6,2,-14,21*,1,-14
Cc1c(Cl)cccc1NC(=O)CNc1cccc(C(F)(F)F)c1,-1,-3,-6,-2,3,-16
CC1CCN(C(C)C(=O)Nc2ccc(S(=O)(=O)N3CCCC3)cc2)CC1 (stereo not given),-10,-38,14,-16,2,78*
CN1OC[C@@H]2CN(Cc3ccc4c(c3)OCO4)[C@H](c3ccc(N4CCCCC4)cc3)C[C@@H]21,0,1,6,9,-1,-16
CC(=O)c1ccc(S(=O)c2ccccc2)cc1 (stereo not given),-5,2,0,34*,2,-3
N=C1/C(=C\c2coc3ccccc3c2=O)C(=O)N=C2SC=CN12,109*,-33,34*,-43,107*,38*
O=C(CCl)N1N=C(c2ccco2)CC1c1ccco1 (stereo not given),3,28*,11,2,1,-7
Cc1nc(Cl)sc1C(=O)Nc1cc(F)cc(F)c1,6,1,1,-5,8,4
CC(=O)Nc1cc2c(c([N+](=O)[O-])c1C)C(C)(C)CC2(C)C,-11,7,7,-2,0,-3
